# Measured values from paper PMC10166105 (International Journal of Nanomedicine, 2023).
# Tests used:
# [1] = test system: PC3 cells; test: Cell proliferation assay in 2D monolayer culture; format: cell-based, human
# Procedure, shortened: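 PC3 cells were grown in RPMI 1640 with 10% FBS and antibiotics, seeded at 1×10^4 cells/well, attached for 24 h, then dosed in 2.5% FBS-RPMI 1640. Single doses of 50, 100 and 200 μM were read at 72 h; daily 50 μM dosing ran for 4 days. Readout was WST-1 for 1 h with absorbance at 450 nm, versus untreated cells, plus live/dead imaging. n = 3, one-way ANOVA.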
# [2] = test system: PC3 spheroids; test: Anti-tumor response in 3D spheroid culture model; format: cell-based, human; conditions: PC3 3D spheroids, 50 μM, 7 days, n = 3
# Procedure, shortened: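 PC3 cells were suspended at 2000 cells/mL in 10% FBS-RPMI 1640 with 1% (v/v) Matrigel, plated in ultra-low-attachment wells, centrifuged at 1500 rpm for 10 min and grown at 37 °C, 5% CO2. After 4 days of spheroid formation, test compound was added once at final 50 μM in 2.5% FBS-RPMI. Spheroid area was imaged over 7 days and expressed as fold of day-0 area. n = 3.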
# [3] = property table of leuprolide acetate; no matrix and reference not given; cited from earlier work
# [4] = property table of leuprolide acetate; no reference given; cited from earlier work
# [5] = pH 7.4
compound,measurement,setting,value
"CCNC(=O)[C@@H]1CCCN1C(=O)[C@H](CCCNC(=N)N)NC(=O)[C@H](CC(C)C)NC(=O)[C@@H](CC(C)C)NC(=O)[C@H](Cc1ccc(O)cc1)NC(=O)[C@H](CO)NC(=O)[C@H](Cc1c[nH]c2ccccc12)NC(=O)[C@H](Cc1c[nH]cn1)NC(=O)[C@@H]1CCC(=O)N1 [LEU, Leuprolide]",Anti-proliferative effect (% of control),"[1]; PC3, treatment repeated daily at 50 µM for 4 days, WST-1, n = 3",8.9%
same,"Spheroid growth (spheroid area/volume), one-time treatment",[2],expansion of spheroid volume
same,Half-life,[3],3 h
same,Physiological charge,[4],+1
"CCCCCCCCCCCCCCCCCC(=O)O [SA, stearic acid]",Cell survival / cell growth after one-time treatment,"[1]; PC3, one-time treatment, 50, 100, 200 μM, 72 h incubation, WST-1",significantly inhibited cell growth
Leuprolide–lauric acid nanoparticle [LLN],"Change of particle size, short-time stability in PBS",[5],slight increase in the particle size
Leuprolide–palmitic acid nanoparticle [LPN],"Change of particle size, short-time stability in PBS",[5],no significant difference
Leuprolide–stearic acid nanoparticle [LSN],"Change of particle size, short-time stability in PBS",[5],no significant difference
